Bioassay records (PubChem BioAssay)
This is a sample that favours compounds with a hit; in the whole collection about 1.8% have one here.
NPY Y2 blocker = NPY-Y2 receptor antagonists, primary screen, cell-based | AID 793, 2007 | NPY-Y2 expressing cells, antagonist mode | inhibition, % at 2.7 µM | actives 0.99% (n = 140,000);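 note: 0% = vehicle with agonist challenge and 100% = reference antagonist with challenge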
Target sequence (P49146 whole entry, looked up): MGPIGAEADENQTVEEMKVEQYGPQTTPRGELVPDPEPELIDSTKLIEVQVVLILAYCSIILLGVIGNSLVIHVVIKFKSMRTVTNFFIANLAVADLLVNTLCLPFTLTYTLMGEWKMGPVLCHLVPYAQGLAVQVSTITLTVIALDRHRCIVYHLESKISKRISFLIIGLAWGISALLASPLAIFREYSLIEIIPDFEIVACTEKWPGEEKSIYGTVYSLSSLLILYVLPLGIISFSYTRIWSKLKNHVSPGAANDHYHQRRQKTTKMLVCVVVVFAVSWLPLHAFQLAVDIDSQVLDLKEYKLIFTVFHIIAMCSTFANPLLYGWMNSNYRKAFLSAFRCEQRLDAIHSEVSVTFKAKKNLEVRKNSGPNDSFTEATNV
NPY2 pot ag = NPY-Y2 potentiators or agonists, primary screen, cell-based | AID 1359, 2008 | activation, % at 3.6 µM | cells expressing NPY-Y2, potentiator/agonist read-out | actives 0.45% (n = 220,000); in the data active = activation above about 27%;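 note: cells stimulated with NPY near EC25 plus isoproterenol at EC100; 0% = vehicle plus submaximal agonist and 100% = vehicle plus saturating agonist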
NPY-Y1 antag = NPY-Y1 receptor antagonists, primary screen, cell-based. HEK293-CNG Y1 cells, membrane potential fluorescence; NPY at EC95, then isoproterenol. inhibition, % at 3.6 µM. actives 1% (n = 200,000). AID 1040, 2008;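 active = inhibition above the campaign mean inhibition of all tested compounds plus 3 SD, cut at about 20% in these data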;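 note: 0% = DMSO wells given NPY plus isoproterenol and 100% = isoproterenol alone without NPY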
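Material: HEK293 cells co-expressing NPY Y1 receptor and cyclic-nucleotide gated channel. Timing: compound incubation 1 h at room temperature, readout 45 min post-stimulation. Signal: fluorescence, membrane potential probe.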
NPY1 pot ag = NPY-Y1 receptor potentiators or agonists, primary screen, cell-based. NPY-Y1 expressing cells, potentiator/agonist activation. actives 0.37% (n = 220,000). activation, % at 3.6 µM. Neuropeptide Y receptor type 1 (Homo sapiens), P25929; in the data active = activation above about 33%, passing the limit was not always enough;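 note: cells stimulated with NPY at EC10 then isoproterenol at EC100; 0% = low agonist plus stimulus and 100% = saturating agonist plus stimulus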
NPY-Y1 ant conf = NPY-Y1 receptor antagonists, retest of hits, confirmation, HEK293-CNG cells, membrane potential fluorescence, triplicate; shares compounds with NPY-Y1 antag; cAMP; NPY challenge against isoproterenol-raised cAMP; inhibition, % at 3.6 µM; actives 21% (n = 1,200); AID 1254, 2008; in the data active = inhibition above about 20%;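 note: 0% = vehicle with agonist plus stimulus and 100% = stimulus alone without agonist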
NPY-Y2 antag ct = NPY-Y2 receptor antagonists, selectivity check, confirmation, counter-screen for NPY-Y1 antagonist project, HEK293-CNG cells, membrane potential fluorescence, triplicate; inhibition, % at 3.6 µM; actives 28% (n = 1,200); antagonism; cells given NPY, then isoproterenol; shares compounds with NPY-Y1 antag;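 note: 0% = DMSO with agonist challenge and 100% = reference antagonist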
Starred values were filed as active, the others as inactive; · = no result given; ! = not confirmed by another sample. Cut-off read from the data, not from the text of the source, unless noted: active = inhibition above about 17%; inactive = the rest.

SMILES	NPY Y2 blocker	NPY2 pot ag	NPY-Y1 antag	NPY1 pot ag	NPY-Y1 ant conf	NPY-Y2 antag ct
N#CC(C#N)=C1C=CC=CN1/C(=C\c1ccco1)C(=O)c1ccc(-c2ccccc2)cc1	7.4	-10.7	2.2	-48.4	·	·
Cc1cc(N/N=C/c2ccc(F)cc2)nc(NCc2ccccc2)n1	·	-39.9	·	-13.9	·	·
COc1ccc(OCC(O)CN2CCN(c3ccccc3)CC2)cc1 (stereo unspecified)	·	-9.7	8.3	-7.0	·	·
Cc1ccc(Cl)cc1N1CCN(C(c2ccc(C#N)cc2)c2nnnn2C2CCCC2)CC1 (stereo unspecified)	13.6	-18.0	27.5*	-11.6	18.4	13.2
CCCCOC(=O)c1ccc(NC(=O)c2c(Cl)ccc(Cl)c2OC)cc1	8.2	-20.9	24.1*	-33.4	17.4	14.2
Cc1cccc(-c2nsc(SCC(=O)NCC3CCCO3)n2)c1 (stereo unspecified)	·	-5.5	30.0*	10.8	4.5	1.9
O=C(NNc1cc(Cl)ccc1Cl)c1c(F)cccc1Cl	·	-19.6	·	-27.9	·	·
Cc1ccc(CN2CC(C(=O)Nc3cc(S(C)(=O)=O)ccc3Cl)CC2=O)cc1 (stereo unspecified)	0.2	-3.2	8.3	0.0	·	·
COc1ccc(N(C)S(=O)(=O)c2cccc(C(=O)NCC3CCCCC3)c2)cc1	·	-19.5	25.8*	-18.5	20.9*	10.6
Fc1ccc(C(c2nnnn2C2CCCC2)N2CCc3ccccc32)cc1 (stereo unspecified)	15.4	15.3	9.2	-14.8	·	·
C=CCn1c(C)cc(C(=O)CSc2nnc(Cc3ccccc3)o2)c1C	7.0	-31.8	21.1*	-55.9	9.5	7.8
Cc1ccc(S(=O)(=O)NCc2ccc(C(=O)N3CCc4ccccc4C3)cc2)cc1	3.9	-3.7	2.8	-2.8	·	·
CN(C)CCOc1ncnc2c1oc1ccccc12	2.0	-13.6	-0.6	-6.0	·	·
OCCNCc1cc(Br)ccc1OCc1ccc(Cl)cc1	12.1	-5.0	23.6*	-8.2	7.6	13.2
COc1cccc(Cn2c(-c3nonc3N)nc3ccccc32)c1	12.3	-16.4	26.3*	-42.6	10.7	14.2
COc1ccc(CCN(Cc2ccccn2)C(=S)Nc2ccccc2Cl)cc1OC	·	-3.2	27.9*	-7.6	17.9	7.9
CC1Cc2ccccc2N1C(=O)c1cc2sccc2n1Cc1ccc(F)cc1 (stereo unspecified)	10.7	-12.3	20.4*	-38.6	8.2	14.8
O=C(Cc1ccccc1)Nc1c2c(nn1-c1cccc(Cl)c1)CS(=O)(=O)C2	9.4	-16.3	21.5*	-13.0	16.6	7.5
CC(C)OC(=O)C(C(=O)C(F)(F)F)c1cc(NS(=O)(=O)c2ccc3ccccc3c2)c2ccccc2c1O (stereo unspecified)	-4.1	-5.8	-1.3	-25.7	·	·
Cc1ccccc1OCc1n(CC(=O)OC2CC(C)CCC2C(C)C)c2ccccc2[n+]1C (stereo unspecified)	·	-16.6	29.2*	-35.1	35.6*	41.7*
COc1ccc2c(c1)c(C(O)CN1CCC(Cc3ccccc3)CC1)c(C)n2C (stereo unspecified)	12.2	2.3	21.1*	0.4	9.6	9.7
CCOC(=O)c1c(NC(=O)CSc2nnc(C)s2)sc2c1CCC(CC)C2 (stereo unspecified)	9.5	-22.7	33.8*	-58.1	14.8	17.6*
Cc1cc(OCC(O)CN2CCN(C)CC2)ccc1C(C)C (stereo unspecified)	-0.4	2.5	5.3	-19.7	·	·
Cc1cccc(C)c1OC1(c2ccccc2)OC(=O)c2ccccc21 (stereo unspecified)	11.2	-19.6	22.3*	-10.5	6.1	7.2
O=C(O)c1cc(-c2ccccc2)n(-c2ccccc2)n1	11.4	-11.2	23.8*	-19.7	5.4	9.6
SMILES	NPY Y2 blocker	NPY2 pot ag	NPY-Y1 antag	NPY1 pot ag	NPY-Y1 ant conf	NPY-Y2 antag ct
Cc1nn(S(=O)(=O)c2ccccc2)c(C)c1Sc1ccc([N+](=O)[O-])cc1	7.2	7.0	24.2*	-3.7	5.7	3.9
CCC1=C/C(=C/c2sc3ccccc3[n+]2CC)CC(C)(C)C1	·	17.8	6.3	-3.9	·	·
COc1ccc2c(c1)CCCC21NC(=O)NC1=O (stereo unspecified)	-0.2	8.6	1.8	2.3	·	·
CNC(=O)C1(CC(C)C)C=CCN1C(C)=O (stereo unspecified)	0.4	-0.3	3.1	-13.3	·	·
Cc1cc(C)c(CN2CCC(CO)(CCOc3ccccc3)CC2)cc1C	·	-34.8	30.4*	-36.4	9.2	23.2*
Cc1ccc(-c2csc(NC(=O)COC(=O)c3cccc(S(=O)(=O)N4CCOCC4)c3)n2)cc1	-2.2	-1.7	-0.4	12.7	·	·
CCOC(=O)c1sc(NS(=O)(=O)c2ccccc2)nc1C	2.8	-23.4	-1.0	-1.6	·	·
COc1ccc(-c2cc(-c3n[nH]c(=S)n3-c3ccccc3OC)[nH]n2)cc1	16.4	-15.3	32.1*	-66.1	37.2*	65.6*
O=C1c2cccnc2C(O)N1Cc1ccccc1 (stereo unspecified)	2.9	4.5	-5.1	1.5	·	·
C/C=C/c1ccccc1OCc1ccc(C(=O)O)o1	13.7	-23.9	22.1*	-24.7	16.5	12.4
Cc1nn(S(=O)(=O)c2cccs2)c(C)c1Sc1ccc([N+](=O)[O-])cc1	4.5	6.7	10.5	-5.2	·	·
O=C(c1cnn2c(C(F)(F)F)cc(-c3ccco3)nc12)N1CCc2ccccc2C1	11.3	-17.9	21.4*	-48.6	9.6	7.4
NCCOc1ccc(C23CC4CC(CC(C4)C2)C3)cc1	·	-14.0	22.0*	-34.1	20.5*	35.3*
Cc1ccc(Nc2nc(N)nc(CSc3ncccn3)n2)cc1	-0.6	-6.7	-0.5	11.8	·	·
COC(=O)c1c(NC(=O)C2COc3ccccc3O2)sc2c1CCN(Cc1ccccc1)C2 (stereo unspecified)	14.8	-28.3	21.8*	-17.3	30.8*	24.1*
COc1ccc(C(=O)N2CCn3c2nc2ccccc23)cc1	·	-7.4	-0.2	15.7	·	·
Cc1ccc(C(C(=O)Nc2ccc3c(c2)OCO3)N(C)C(=O)Cc2c[nH]c3ccccc23)cc1 (stereo unspecified)	0.8	4.3	34.9*	11.7	-1.0	-4.5
Oc1ccccc1CNCCCNCc1ccccc1O	9.8	-16.2	30.0*	-70.3	11.8	17.0
CCOC(=O)c1c(NC(=O)CN2CCN(C)CC2)sc(C(=O)Nc2ccccc2)c1C	·	-23.2	26.7*	-42.7	13.9	13.3
Cc1cc(C)c(C)c(S(=O)(=O)N2CCC(C(=O)Nc3ccccc3N3CCOCC3)CC2)c1C	1.1	9.5	-0.5	4.6	·	·
CCCCNC(=O)NS(=O)(=O)c1ccc(NS(=O)(=O)c2ccccc2)cc1	1.3	-1.6	-2.5	5.4	·	·
